# NSD2 inh – NSD2 histone methyltransferase inhibitors, primary screen, biochemical, AlphaScreen, single concentration, set 2 | NSD2 peptide methylation, 120 min | inhibition, % at 12.5 µM | 310,000 tested, 0.54% active; in the data active means inhibition above about 50%
# TDP2 absorb – human TDP2 enzyme inhibitors, primary screen, biochemical, epi absorbance, recombinant enzyme | AID 720702, 2013 | 370,000 tested, 0.34% active | Tyrosyl-DNA phosphodiesterase 2 (Homo sapiens), O95551 | T5PNP hydrolysis, p-nitrophenol absorbance 415 nm | inhibition, % at 12.8 µM;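 active means inhibition above the mean of all tested compounds plus 3 SD, set per campaign, cut at about 25% in these data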;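 further: 0% = DMSO with enzyme and 100% = buffer with substrate but no TDP2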
#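 Incubation: 2 h at 37 °C; Test system: recombinant human TDP2; Quantity: enzyme 120 nM; Read-out basis: percent inhibition; Medium: 50 mM Tris-HCl pH 7.5 with Mg2+, KCl, DTT, BSA; Repeats: single replicate; Compound: 12.8 µM single point, 1% DMSO; Signal: epi absorbance; Reagent: 5 mM T5PNP chromogenic substrate; Benchmarks: no-enzyme high, DMSO-plus-enzyme low.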
# UCH37 inh – inhibitors of human UCH37 deubiquitinase, primary screen, biochemical, Ub-AMC cleavage, fluorescence. Ubiquitin carboxyl-terminal hydrolase isozyme L5 (Homo sapiens), Q9Y5K5. purified proteasome/UCH37. inhibition, % (no concentration beside the values). 330,000 tested, 0.33% active. AID 588478, 2011;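 active means mean inhibition over replicate wells above about 20%, limit read from the data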;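 further: 0% = compound-free wells with enzyme and 100% = wells lacking proteasome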
# Target sequence (Q9Y5K5 whole entry, looked up): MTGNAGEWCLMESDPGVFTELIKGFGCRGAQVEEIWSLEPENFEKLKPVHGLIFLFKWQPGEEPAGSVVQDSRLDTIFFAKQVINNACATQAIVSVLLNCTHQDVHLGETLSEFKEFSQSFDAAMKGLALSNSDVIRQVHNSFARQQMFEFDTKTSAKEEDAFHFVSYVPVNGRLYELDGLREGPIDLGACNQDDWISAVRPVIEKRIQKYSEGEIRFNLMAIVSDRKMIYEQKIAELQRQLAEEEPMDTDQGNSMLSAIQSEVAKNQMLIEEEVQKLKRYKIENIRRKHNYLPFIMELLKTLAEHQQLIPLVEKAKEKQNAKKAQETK
#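 Material: human UCH37 enzyme supplied as purified proteasome complex. Measure: % inhibition of Ub-AMC cleavage fluorescence. Medium: pH 7.4 Tris-HCl (50 mM) with ovalbumin, ATP-MgCl2, DTT. Times: 30 min preincubation with enzyme, 25 min cleavage at room temperature. Detection: AMC fluorescence intensity at 355/460 nm.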
# LEDGF integ inh – blockers of LEDGF/p75-dependent integrase strand transfer – biochemical, TR-FRET, high throughput, primary screen. HIV-1 integrase (with human LEDGF/p75). TR-FRET IN-LEDGF/p75 DNA integration, Eu/Cy5. inhibition, % at 3.7 µM. 370,000 tested, 0.64% active. AID 743269, 2014;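 active means inhibition above the screen-wide mean plus 3 SD, cut at about 13% in these data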;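 further: signal is the Cy5 over europium emission ratio at 671 and 618 nm; 0% = plate median of compound wells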
# Casp6 inh – human caspase-6 inhibitors, primary screen, biochemical, VEID-R110 fluorescence, single point, set 2. purified caspase-6, Z-VEID-R110 cleavage fluorescence. inhibition, % at 12.5 µM. P55212. 350,000 tested, 0.53% active;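 active means mean inhibition across replicates at least about 35%, with every replicate also reaching that limit, limit read from the data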;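 further: 0% = median of neutral control wells and 100% = no fluorescence left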
# IN multimer act – HIV-1 IN multimer formation enhancers, counter-screen for LEDGF/p75 integration inhibitor project, biochemical, TR-FRET; shares compounds with LEDGF integ inh; TR-FRET HIV-1 integrase multimerization; activation, % at 7.7 µM; 2,000 tested, 17% active; AID 1053131, 2014; in the data active means activation above about 8.9%
# TRFRET interf – TR-FRET optical interference artefacts, confirmation, artefact control for LEDGF/p75-dependent integration inhibitor project, biochemical, HIV-1 IN multimerization. shares compounds with LEDGF integ inh. TR-FRET optical interference counterscreen. inhibition, % at 7.7 µM. 2,000 tested, under 10 active;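 active means inhibition above the mean over all tested compounds plus 3 SD, which no compound reached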;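 further: 0% = integrase with antibodies and DMSO and 100% = antibodies without integrase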
# IN-LEDGF confirm – inhibitors of HIV-1 IN-LEDGF/p75 DNA integration, confirmation, biochemical, TR-FRET; 2,000 tested, 36% active; inhibition, % at 3.7 µM; shares compounds with LEDGF integ inh; TR-FRET LEDGF/p75-dependent HIV-1 integration; in the data active means inhibition above about 14%
# Starred values were filed as active, the others as inactive; i = inactive; nt = not tested or not shown. The list is not random: actives were taken first. Their share in the collection is about 1.3%.
SMILES,NSD2 inh,TDP2 absorb,UCH37 inh,LEDGF integ inh,Casp6 inh,IN multimer act,TRFRET interf,IN-LEDGF confirm
O=C(NN=Cc1ccc(O)c(O)c1)c1cccc(S(=O)(=O)N2CCCCC2)c1,nt,nt,3,nt,nt,nt,nt,nt
CCOC(=O)C1Nc2ccc(C(=O)O)cc2C2C=CCC12 (configuration not stated),100*,20,nt,67*,23,45*,-162,60*
COc1cccc(C=NNC(=O)c2cccc3ccccc23)c1,nt,nt,-2,nt,nt,nt,nt,nt
O=C1C=C(c2cccs2)C[C@H](c2ccccc2)[C@H]1n1nnc([N+](=O)[O-])n1,1,3,1,14*,nt,2,-8,18*
CCc1ccc(OCC(=O)NN=C(C)c2ccc(-n3ccnc3)cc2)cc1,nt,nt,4,nt,nt,nt,nt,nt
O=C(NN=Cc1ccccc1)NC1CCCCC1,nt,nt,6,nt,nt,nt,nt,nt
CC(C)C[C@H]1CNC(=O)C(=O)N1C[C@H](Cc1ccc(O)cc1)NC(=O)Cc1ccccc1,nt,4,nt,75*,0,1,-3,-5
CC(=O)Nc1ccc(S(=O)(=O)Nc2nc3ccccc3nc2Nc2ccc(C(=O)O)c(O)c2)cc1,48,4,10,26*,73*,23*,-117,29*
O=C(O)c1ccc(-n2c(-c3cc(-c4ccco4)[nH]n3)n[nH]c2=S)cc1,2,12,3,53*,nt,10*,-52,42*
COc1c(Br)cc(C=Nn2c(-c3ccccc3)n[nH]c2=S)c(O)c1Br,nt,nt,-1,nt,nt,nt,nt,nt
CCN(CC(=O)Nc1c(F)cccc1F)C(=O)C1CC(=O)N(CCc2ccccc2)C1 (configuration not stated),-2,14,2,35*,-92,-2,12,-10
CCOC(=O)c1c(C)oc(N=Cc2ccccc2O)c1C#N,nt,nt,-1,nt,nt,nt,nt,nt
CCCCC(=O)Nc1ccc2c(c1)nc(CCN1CCN(C)CC1)n2C,0,-9,2,82*,-5,2,-9,3
CCOC(=O)c1c2ccc(OCC(=O)N/N=C/c3ccc(Cl)cc3)cc2n2ccccc12,-4,8,nt,14*,nt,-2,12,6
O=C1O[C@H](CO)[C@@H](O)[C@H](O)[C@H]1O,nt,1,nt,4,-5,nt,nt,nt
O=C(COC(=O)c1c2c(nc3ccccc13)/C(=C\c1ccco1)CC2)NC1CCCC1,34,-1,-31,28*,43*,34*,-121,50*
COc1ccc(NC(=O)c2cccnc2Cl)c(S(=O)(=O)N2CCOCC2)c1,-4,4,0,-1,nt,nt,nt,nt
Cc1nnc(N/N=C/c2cc(C)n(-c3ccc(F)cc3)c2C)n1N,16,62*,nt,45*,33,-2,10,-2
CC(C)NCC(O)c1ccc(O)c(O)c1 (configuration not stated),nt,7,3,-9,-10,nt,nt,nt
COc1ccccc1C=NNC(=Nc1ccc(C)cc1)c1nc2ccccc2s1,nt,nt,9,nt,nt,nt,nt,nt
CCN(CC)c1ccc(NC(=O)CCS(=O)(=O)c2ccc(Br)cc2)c(C)c1,10,-10,1,17*,nt,35*,-128,12
c1coc(CSSCc2ccco2)c1,nt,-3,4,46*,82*,0,-2,11
CN(C)S(=O)(=O)N1CCC(CO)(Cc2cccc(C(F)(F)F)c2)CC1,-2,-18,0,32*,0,1,-3,-6
